Experiment [1] concerns the target T1, HNE (Homo sapiens, UniProt P08246).
T1 sequence (P08246 30-267): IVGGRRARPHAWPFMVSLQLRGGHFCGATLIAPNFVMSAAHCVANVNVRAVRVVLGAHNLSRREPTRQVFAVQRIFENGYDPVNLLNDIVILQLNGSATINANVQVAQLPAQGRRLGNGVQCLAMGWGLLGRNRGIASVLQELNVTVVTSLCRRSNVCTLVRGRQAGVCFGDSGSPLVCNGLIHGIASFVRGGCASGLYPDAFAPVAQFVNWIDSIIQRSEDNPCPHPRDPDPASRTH
In words: In vitro HNE enzyme assay with pNa substrate. Type of experiment: biochemical.

Experiment [2] deals with other kallikreins. In words: Protease panel assay. Type of experiment: biochemical, human. To be noted: up to 10 μM. Put shortly: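 Human kallikreins in a 23-protease panel run by a contract lab, with enzyme conditions tabulated in the supplement. […] Fluorogenic AMC peptide substrates; fluorescence increase followed as a time course. The initial linear slope (signal/min) was used to derive IC50.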

Take `C/C=C1\NC(=O)[C@@H](NC(=O)[C@@H](NC(=O)[C@H](C)NC(=O)C/C(C)=C/Cl)[C@@H](C)CC)[C@@H](C)OC(=O)[C@H](C(C)C)NC(=O)[C@H](Cc2ccc(O)cc2)N(C)C(=O)[C@H](Cc2ccccc2)N2C(=O)[C@H](CC[C@H]2O)NC1=O` [Tutuilamide A]: the “fold less active than lyngbyastatin 7 against HNE” value in experiment [1] came to 1.5 fold. Besides, in experiment [2], the “effect on other kallikreins (selectivity profiling)” value is recorded as “without affecting”.
